We go through 1 compound from ChEMBL document CHEMBL4043276, “Design, synthesis and biological evaluation of 2-acetyl-5-O-(amino-alkyl)phenol derivatives as multifunctional agents for the treatment of Alzheimer's disease” (Bioorg Med Chem Lett, 2017).

Activity calls are given as the source filed them. No cut-off for these calls is given here. Some results are limits rather than exact numbers.

Series [1] addresses T1, Amine oxidase [flavin-containing] A (Homo sapiens, UniProt P21397).
T1 sequence (P21397 whole entry): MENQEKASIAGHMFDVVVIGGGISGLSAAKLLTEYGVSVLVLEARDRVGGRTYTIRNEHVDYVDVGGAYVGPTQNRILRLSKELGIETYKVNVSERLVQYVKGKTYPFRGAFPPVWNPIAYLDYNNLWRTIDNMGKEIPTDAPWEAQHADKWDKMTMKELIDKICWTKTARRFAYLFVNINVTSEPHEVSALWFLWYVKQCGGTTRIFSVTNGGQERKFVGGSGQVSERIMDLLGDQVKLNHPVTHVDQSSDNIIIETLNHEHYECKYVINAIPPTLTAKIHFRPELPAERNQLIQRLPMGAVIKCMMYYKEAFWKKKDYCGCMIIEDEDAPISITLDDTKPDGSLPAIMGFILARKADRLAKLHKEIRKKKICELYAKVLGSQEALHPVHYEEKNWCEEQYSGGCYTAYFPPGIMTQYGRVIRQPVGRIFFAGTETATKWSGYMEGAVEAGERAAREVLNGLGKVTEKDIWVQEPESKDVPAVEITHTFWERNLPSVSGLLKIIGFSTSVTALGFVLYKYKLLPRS
In words: Inhibition of recombinant human MAO-A at 10 uM using kynuramine as substrate after 30 mins by fluorescence method relative to control. The conditions noted are these: 0.5 h.

The nature of series [2]: Metal chelating activity assessed as compound-Fe2+ complex formation at 37.5 uM after 30 mins by UV-Visible spectrophotometric method.
The target of series [3] is Acetylcholinesterase (Electrophorus electricus, UniProt O42275). In words: Inhibition of electric eel AChE using acetylthiocholine as substrate incubated for 15 mins by Ellman's method. (In general: Ellman's reagent forms a yellow product with free thiols.)
Acetylcholinesterase, sequence (O42275 whole entry): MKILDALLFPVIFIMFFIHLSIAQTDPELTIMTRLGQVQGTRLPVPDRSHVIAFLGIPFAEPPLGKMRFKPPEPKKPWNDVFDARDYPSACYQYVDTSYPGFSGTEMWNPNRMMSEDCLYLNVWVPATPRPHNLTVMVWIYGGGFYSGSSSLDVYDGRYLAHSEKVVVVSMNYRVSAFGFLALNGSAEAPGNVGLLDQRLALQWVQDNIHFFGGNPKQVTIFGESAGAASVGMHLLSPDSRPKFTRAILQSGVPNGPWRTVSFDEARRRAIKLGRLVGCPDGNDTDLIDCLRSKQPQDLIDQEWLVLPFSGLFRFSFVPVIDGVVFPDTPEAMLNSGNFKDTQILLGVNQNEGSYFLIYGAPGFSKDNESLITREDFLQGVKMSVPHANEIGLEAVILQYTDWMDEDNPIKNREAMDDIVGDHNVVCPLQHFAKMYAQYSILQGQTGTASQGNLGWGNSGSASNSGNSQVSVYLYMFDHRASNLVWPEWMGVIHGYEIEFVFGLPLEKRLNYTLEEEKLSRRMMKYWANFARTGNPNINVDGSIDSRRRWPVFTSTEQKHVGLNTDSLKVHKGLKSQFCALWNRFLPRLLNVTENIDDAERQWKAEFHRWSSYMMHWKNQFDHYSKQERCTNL
The nature of series [4]: Antioxidant activity assessed as trolox equivalent of […]-induced radical scavenging activity measured every minute for 90 mins by ORAC fluorescein assay. It is filed as functional. An outline of the steps: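 Measured by the ORAC-FL fluorescein method. Values are given as μM Trolox equivalent per μM of test compound.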
The nature of series [5]: Metal chelating activity assessed as mole fraction of compound required to show 1:1 stoichiometry for Cu2+-compound complex at 37.5 uM after 30 mins by UV-Visible spectrophotometric method.
A short description of series [6]: Effective permeability of the compound by PAMPA. Type of series: physicochemical. Particulars: read-out: Peff. (In general: In PAMPA a lipid-coated filter parts donor from acceptor wells.)
The test system of series [7] is PC-12. As to the kind of experiment: Protection against H2O2-induced cell injury in rat PC12 cells assessed as cell viability preincubated for 2 hrs followed by H2O2 addition measured after 24 hrs by MTT assay. It is filed as functional, cell-based. An outline of the steps: (§1)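 PC12 cells were injured with 100 μM H2O2. Viability was measured by MTT reduction and compared with untreated control and with the H2O2-only group.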
On the technique in general: Tetrazolium assays rely on reduction of a dye to a coloured formazan, in cell work by metabolically active cells.

Series [8] concerns the target T2, Amine oxidase [flavin-containing] B (Homo sapiens, UniProt P27338).
T2 sequence (P27338 whole entry): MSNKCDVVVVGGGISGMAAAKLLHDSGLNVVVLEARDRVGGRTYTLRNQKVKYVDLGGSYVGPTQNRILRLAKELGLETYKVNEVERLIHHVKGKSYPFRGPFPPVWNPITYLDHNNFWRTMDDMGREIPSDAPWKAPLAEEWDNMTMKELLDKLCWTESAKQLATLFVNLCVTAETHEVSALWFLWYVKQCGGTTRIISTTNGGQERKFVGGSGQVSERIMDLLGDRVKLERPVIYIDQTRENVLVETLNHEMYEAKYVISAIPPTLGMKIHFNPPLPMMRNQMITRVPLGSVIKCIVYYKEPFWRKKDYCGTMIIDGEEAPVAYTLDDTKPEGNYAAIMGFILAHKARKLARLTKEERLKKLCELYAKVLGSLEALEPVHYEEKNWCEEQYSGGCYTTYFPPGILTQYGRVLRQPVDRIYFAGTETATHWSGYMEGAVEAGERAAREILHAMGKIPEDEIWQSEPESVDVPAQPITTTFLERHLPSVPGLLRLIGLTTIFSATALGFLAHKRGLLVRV

Series [9] concerns PC-12. As to the kind of experiment: Protection against H2O2-induced cell injury in rat PC12 cells assessed as cell viability at 1 uM preincubated for 2 hrs followed by H2O2 addition measured after 24 hrs by MTT assay (reference value: 46.5%). Type of series: functional. The conditions noted are these: read-out: Activity. Summed up:
as §1

Series [10] in a line: Metal chelating activity assessed as compound-Cu2+ complex formation by measuring red shift at 37.5 uM after 30 mins by UV-Visible spectrophotometric method.
A short description of series [11]: Selectivity index, ratio of IC50 for equine serum BuChE to IC50 for electric eel AChE. Summed up: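 IC50 values for E. electricus AChE and equine serum BuChE came from a modified Ellman assay, each the mean of three independent experiments run in triplicate. The selectivity index is the ratio of the two IC50 values.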
The subject of series [12] is PC-12. In words: Protection against H2O2-induced cell injury in rat PC12 cells assessed as cell viability at 10 uM preincubated for 2 hrs followed by H2O2 addition measured after 24 hrs by MTT assay (reference value: 46.5%). The conditions noted are these: read-out: Activity. It is filed as functional. Summed up:
as §1

Series [13] in a line: Metal chelating activity assessed as compound-Zn2+ complex formation at 37.5 uM after 30 mins by UV-Visible spectrophotometric method.
The nature of series [14]: Metal chelating activity assessed as compound-Al3+ complex formation at 37.5 uM after 30 mins by UV-Visible spectrophotometric method.
The target in series [15] is Acetylcholinesterase (Electrophorus electricus) (UniProt O42275). The conditions noted are these: 0.5 to 2 uM.
Acetylcholinesterase (Electrophorus electricus), sequence (O42275 24-633 limits assumed): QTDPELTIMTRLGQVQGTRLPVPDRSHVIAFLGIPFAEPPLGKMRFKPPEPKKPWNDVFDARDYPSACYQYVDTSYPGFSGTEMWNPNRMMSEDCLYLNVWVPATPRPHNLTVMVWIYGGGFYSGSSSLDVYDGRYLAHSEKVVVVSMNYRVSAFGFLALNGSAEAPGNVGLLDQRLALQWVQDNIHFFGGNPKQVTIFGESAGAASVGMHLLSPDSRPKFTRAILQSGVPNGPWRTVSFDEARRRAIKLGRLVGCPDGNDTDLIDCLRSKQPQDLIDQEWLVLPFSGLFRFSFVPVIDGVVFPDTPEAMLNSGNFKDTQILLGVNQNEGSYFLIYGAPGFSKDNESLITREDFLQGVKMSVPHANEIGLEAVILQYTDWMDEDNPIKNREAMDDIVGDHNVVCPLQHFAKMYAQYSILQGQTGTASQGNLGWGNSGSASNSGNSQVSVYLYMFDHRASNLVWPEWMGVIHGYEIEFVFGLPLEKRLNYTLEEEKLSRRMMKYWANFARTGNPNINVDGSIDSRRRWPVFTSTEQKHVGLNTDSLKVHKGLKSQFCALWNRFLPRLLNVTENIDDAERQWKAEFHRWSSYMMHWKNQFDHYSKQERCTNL
Series [16] has as its target Cholinesterase (Equus caballus, UniProt P81908). Type of series: ADME.

Cholinesterase, sequence (P81908 whole entry): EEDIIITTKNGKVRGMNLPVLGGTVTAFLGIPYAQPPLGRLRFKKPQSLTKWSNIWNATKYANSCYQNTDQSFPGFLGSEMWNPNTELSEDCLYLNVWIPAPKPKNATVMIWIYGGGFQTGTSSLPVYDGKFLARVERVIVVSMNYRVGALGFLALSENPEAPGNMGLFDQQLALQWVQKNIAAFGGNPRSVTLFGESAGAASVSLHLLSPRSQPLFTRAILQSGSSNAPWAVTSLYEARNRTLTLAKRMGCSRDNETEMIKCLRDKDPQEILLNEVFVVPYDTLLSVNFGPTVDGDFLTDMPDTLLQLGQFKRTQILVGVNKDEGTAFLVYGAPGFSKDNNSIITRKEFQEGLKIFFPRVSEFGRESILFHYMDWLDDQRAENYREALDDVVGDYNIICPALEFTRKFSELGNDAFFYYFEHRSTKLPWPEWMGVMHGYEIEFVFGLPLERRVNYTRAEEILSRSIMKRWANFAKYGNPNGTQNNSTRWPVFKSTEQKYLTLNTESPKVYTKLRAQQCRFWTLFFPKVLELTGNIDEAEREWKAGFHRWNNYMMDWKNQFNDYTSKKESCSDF

As for `CC(=O)c1ccc(OCCCN2CCN(Cc3ccccc3)CC2)cc1O`, in series [1], the inhibition at 10 µM is less than 5%. In addition, the outcome in [2], in series [13] and in series [14] was inactive. The 50% inhibitory concentration (IC50) in series [3] was 0.96 µM; in [8], 6.8 µM; in series [16] it was 31.4 µM. Moreover, the results for the Activity in [4], in series [5] and in [7] were 1.5 equiv, 0.99 molar ratio and “Dose-dependent effect”, respectively. Further, the Papp in [6] is 13.3 ×10⁻⁶ cm/s. For the same compound, the viability at 1 µM in series [9] is 59.6%. The result in series [10] was Active. In series [11], the Ratio IC50 is 32.7. In addition, the viability at 10 µM in series [12] turned out to be 73.3%. Besides, the inhibition result in [15] was “Active”.

A word on the inhibition: it is the relative decrease from the control value, in per cent. One may read the IC50 as the concentration that inhibits the measured activity by half.
